# The other results are listed elsewhere or left out. Values without a mark were called inactive.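 How the source made its calls: active means percent inhibition of p97 ATPase above a set limit, the primary screen's mean plus 3 SD (cut at about 15% in these data); inactive means the rest.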
# Target: Transitional endoplasmic reticulum ATPase (Homo sapiens) (UniProt P55072)
# Assay: blockers of p97 ATP hydrolysis – biochemical, confirmation (AID 1517);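 further: 0% = DMSO wells and 100% = wells lacking p97 protein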
# Conditions: recombinant p97 ATPase, Kinase-Glo ATP luminescence; at 8 µM; hits give high values
# Outline: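 Test system: recombinant p97 ATPase. Buffer or medium: Tris/MgCl2/EDTA/DTT buffer, pH 8.0. Compound dosing: one dose, 8 µM nominal final. Timing: 30 min pre-incubation, 3 h ATP reaction. Technique: Kinase-Glo luminescence. Measure: % inhibition versus DMSO and no-enzyme controls. Benchmarks: DMSO-only and no-enzyme wells. Replication: each compound tested in triplicate.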
# Sequence of Transitional endoplasmic reticulum ATPase (Homo sapiens) (P55072 whole entry, looked up): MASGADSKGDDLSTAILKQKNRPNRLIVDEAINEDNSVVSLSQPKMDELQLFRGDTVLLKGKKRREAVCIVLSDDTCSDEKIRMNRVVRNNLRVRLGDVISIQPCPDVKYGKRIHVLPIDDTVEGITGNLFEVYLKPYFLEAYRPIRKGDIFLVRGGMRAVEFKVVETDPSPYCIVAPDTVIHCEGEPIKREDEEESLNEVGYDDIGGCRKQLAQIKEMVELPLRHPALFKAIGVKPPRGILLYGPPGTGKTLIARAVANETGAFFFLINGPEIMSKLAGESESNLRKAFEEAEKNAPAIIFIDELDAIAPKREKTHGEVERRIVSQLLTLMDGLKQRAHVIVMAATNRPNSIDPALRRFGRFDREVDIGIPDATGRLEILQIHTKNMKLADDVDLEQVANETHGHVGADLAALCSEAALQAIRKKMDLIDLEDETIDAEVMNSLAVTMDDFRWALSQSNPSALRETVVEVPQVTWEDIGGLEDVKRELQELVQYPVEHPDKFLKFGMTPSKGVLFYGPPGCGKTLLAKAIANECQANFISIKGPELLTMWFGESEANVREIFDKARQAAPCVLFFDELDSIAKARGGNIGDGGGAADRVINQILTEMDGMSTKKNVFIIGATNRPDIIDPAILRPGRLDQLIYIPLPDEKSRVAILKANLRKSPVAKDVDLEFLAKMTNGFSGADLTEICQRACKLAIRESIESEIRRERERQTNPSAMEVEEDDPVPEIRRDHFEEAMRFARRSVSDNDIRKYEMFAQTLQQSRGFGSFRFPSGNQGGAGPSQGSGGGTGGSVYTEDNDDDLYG
structure (smiles),measurement,value
O=c1[nH]c(CN2CC=C(c3ccccc3)CC2)nc2scc(-c3cccs3)c12,inhibition,10.8%
